# From ChEMBL document CHEMBL3997808 (J Med Chem, 2017)
# Legend:
# [1] = Drug level in rat hepatocytes treated with GSK2982772 at 10 uM measured up to 4 hrs; format: ADME, cell-based, Hepatocyte
# How it was run: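 Compound at 10 μM was incubated with hepatocyte suspensions at 1 million cells/mL. Incubation ran at 37°C under 5% CO2:95% O2 for up to 4 h.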
# [2] = target: T1, Receptor-interacting serine/threonine-protein kinase 1 (Homo sapiens, UniProt Q13546); experiment: Displacement of (14-(2-{[3-({2-{[4-(cyanomethyl)phenyl]amino}-6-[(5-cyclopropyl-1H-pyrazol-3-yl)-amino]-4-pyrimidinyl}amino)propyl]amino}-2-oxoethyl)-16,16,18,18-tetramethyl-6,7,7a,8a,9,10,16,18-octahydrobenzo[2'',3'']indolizino-[8'',7'':5',6']pyrano[3',2':3,4]pyrido[1,2-a]indol-5-ium-2-sulfonate from human RIP1 (1 to 375 residues) expressed in baculovirus infected insect cells measured for 50 min
# T1 sequence (Q13546 whole entry): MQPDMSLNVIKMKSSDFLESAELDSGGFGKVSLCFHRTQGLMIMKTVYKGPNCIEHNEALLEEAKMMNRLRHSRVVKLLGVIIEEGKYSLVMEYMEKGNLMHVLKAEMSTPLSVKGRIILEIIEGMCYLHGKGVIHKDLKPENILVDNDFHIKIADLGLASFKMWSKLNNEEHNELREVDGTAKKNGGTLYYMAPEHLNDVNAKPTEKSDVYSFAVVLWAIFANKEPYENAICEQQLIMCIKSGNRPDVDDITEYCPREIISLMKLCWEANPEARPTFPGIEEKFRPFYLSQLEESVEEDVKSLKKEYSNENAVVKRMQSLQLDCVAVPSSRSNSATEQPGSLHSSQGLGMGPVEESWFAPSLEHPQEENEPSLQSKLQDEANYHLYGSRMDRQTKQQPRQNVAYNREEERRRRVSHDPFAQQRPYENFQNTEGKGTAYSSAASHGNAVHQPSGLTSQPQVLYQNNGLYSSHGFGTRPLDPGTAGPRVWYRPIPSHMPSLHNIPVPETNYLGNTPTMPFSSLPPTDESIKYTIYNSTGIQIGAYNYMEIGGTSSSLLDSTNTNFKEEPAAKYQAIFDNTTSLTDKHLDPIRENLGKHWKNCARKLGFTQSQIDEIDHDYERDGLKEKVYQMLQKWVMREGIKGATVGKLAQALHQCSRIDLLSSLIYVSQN
# [3] = Lipophilicity, log D of the compound at pH 7.4 by RP-HPLC method; format: physicochemical; details: buffer
# How it was run: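 Chromatographic hydrophobicity index (CHI) log D at pH 7.4, calculated from the retention time in a fast-gradient reverse-phase HPLC run.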
# Rattus norvegicus [4] = experiment: (§1) AUC (0 to infinity) in rat at 2 mg/kg, po; format: ADME, organism-based; parameters: dose 2 mg/kg, route oral, time infinity; details: in vivo, BLD = below limit of detection
# [5] = target: T1, Receptor-interacting serine/threonine-protein kinase 1; experiment: Inhibition of human RIP1 (1 to 375 residues) expressed in baculovirus infected insect cells preincubated for 1 hr followed by ATP addition measured after 5 hrs by ADP-Glo luminescence assay
# [6] = as §1; format: ADME, organism-based; parameters: dose 2 mg/kg, route oral, time infinity; details: in vivo
# [7] = Solubility of the compound in FaSSIF; format: physicochemical
# [8] = Clearance in rat at 2 mg/kg, po; format: ADME, organism-based; details: in vivo
# Rattus norvegicus [9] = experiment: Volume of distribution in rat at 2 mg/kg, po; format: ADME, organism-based; details: in vivo
Compound,IC50 [2],chromatographic logD [3],IC50 [5],AUC(0-inf) [6],also measured
O=C(O)c1n[nH]c(Cc2ccccc2)n1,–,–,–,–,Drug metabolism [1]: Metabolite_Detected
O=C(N[C@H]1COc2ccccc2N(C2CC2)C1=O)c1cc(Cc2ccccc2)on1,> 10000 nM,–,–,–,–
CC(C)Cc1cc(C(=O)N[C@H]2COc3ccccc3N(C)C2=O)no1,1600 nM,–,–,–,–
O=C(NC1Cc2ccccc2NC1=O)c1cc(Cc2ccccc2)on1 (configuration not stated),> 10000 nM,–,–,–,–
O=C(N[C@@H]1CNc2ccccc2OC1)c1cc(Cc2ccccc2)on1,> 10000 nM,–,–,–,–
O=C(N[C@H]1COCCNC1=O)c1cc(Cc2ccccc2)on1,> 10000 nM,–,–,–,–
O=C(N[C@H]1CO[C@@H]2CCCC[C@H]2NC1=O)c1cc(Cc2ccccc2)on1,> 10000 nM,–,–,–,–
CN(C(=O)c1cc(Cc2ccccc2)on1)[C@H]1COc2ccccc2NC1=O,> 10000 nM,–,–,–,–
C[C@]1(NC(=O)c2cc(Cc3ccccc3)on2)COc2ccccc2NC1=O,> 10000 nM,–,–,–,–
CN1C(=O)[C@@H](NC(=O)c2coc(Cc3ccccc3)n2)COc2ccccc21,794 nM,5.4,–,–,–
O=C(N[C@H]1COc2ccccc2NC1=O)c1n[nH]c(Cc2ccccc2)n1,–,–,–,–,Drug metabolism [1]: Metabolite_Detected
CN1C(=O)[C@@H](NC(=O)c2cc(Cc3ccccc3)on2)CSc2ccccc21,–,6.2,–,–,AUC (Rattus norvegicus [4]): Bld
CN1C(=O)[C@@H](N)COc2ccccc21,–,–,–,–,Drug metabolism [1]: Metabolite_Detected
CC(=O)Nc1ccc2c(c1)N(C)C(=O)[C@@H](NC(=O)c1cc(Cc3ccccc3)on1)CO2,–,–,0.32 nM,450 ng·h/mL,–
CN1C(=O)[C@@H](NC(=O)c2c[nH]c(Cc3ccccc3)n2)COc2ccccc21,1260 nM,3.8,–,–,–
Cc1cc(C(=O)N[C@H]2COc3ccccc3N(C)C2=O)no1,12600 nM,–,–,–,–
CN1C[C@H](NC(=O)c2cc(Cc3ccccc3)on2)C(=O)N(C)c2ccccc21,–,6,5 nM,82 ng·h/mL,–
CCCCCc1cc(C(=O)N[C@H]2COc3ccccc3N(C)C2=O)no1,100 nM,–,–,–,–
CN1C(=O)[C@@H](NC(=O)c2ncc(Cc3ccccc3)s2)COc2ccccc21,–,6.5,–,–,–
CN1C(=O)[C@@H](NC(=O)c2cn(Cc3ccccc3)nn2)COc2ccccc21,–,4.6,1 nM,1300 ng·h/mL,–
COC(=O)Nc1ccc2c(c1)N(C)C(=O)[C@@H](NC(=O)c1cc(Cc3ccccc3)on1)CO2,–,–,0.32 nM,1100 ng·h/mL,–
CN1C(=O)[C@@H](NC(=O)c2cnn(Cc3ccccc3)c2)COc2ccccc21,63 nM,4,–,2900 ng·h/mL,–

Compound,IC50 [2],chromatographic logD [3],IC50 [5],AUC(0-inf) [6],also measured
CN1C(=O)[C@@H](NC(=O)c2cc(Cc3ccccc3)on2)COc2ccc(-c3n[nH]c(=O)o3)cc21,–,4.4,0.5 nM,2100 ng·h/mL,solubility [7]: 8 µg/mL
CN1C(=O)[C@@H](NC(=O)c2noc(Cc3ccccc3)n2)COc2ccccc21,–,5.4,0.5 nM,33 ng·h/mL,–
CN1C(=O)[C@@H](NC(=O)c2cc(Cc3ccccc3)on2)COc2ccccc21,–,5.9,–,380 ng·h/mL,solubility [7]: 30 µg/mL; CL/F [8]: 69 mL/min/kg; Vd (Rattus norvegicus [9]): 8.5 L/kg
CN1C(=O)[C@@H](NC(=O)c2cc(Cc3ccccc3)on2)CCc2ccccc21,–,6,–,7 ng·h/mL,–
CN1C(=O)[C@@H](NC(=O)c2cc(Cc3ccccc3)on2)COc2ccc(-c3cc[nH]n3)cc21,–,–,1 nM,600 ng·h/mL,–
CN1C(=O)[C@@H](NC(=O)c2cc(CC3CCCCC3)on2)COc2ccccc21,251 nM,–,–,–,–
O=C(N[C@H]1COc2ccccc2NC1=O)c1cc(Cc2ccccc2)on1,–,–,–,2200 ng·h/mL,–
CN1C(=O)[C@@H](NC(=O)c2cn(Cc3ccccc3)cn2)COc2ccccc21,–,4.2,0.4 nM,660 ng·h/mL,–
CN1C(=O)[C@@H](NC(=O)c2nnc(Cc3ccccc3)o2)COc2ccccc21,–,4.9,0.79 nM,130 ng·h/mL,–
CN1C(=O)[C@@H](NC(=O)c2n[nH]c(C(O)c3ccccc3)n2)COc2ccccc21 (some centres not stated),–,–,–,–,Drug metabolism [1]: Metabolite_Detected
CN1C(=O)[C@@H](NC(=O)c2cc(Cc3ccccc3)n(C)n2)COc2ccccc21,–,5.4,0.4 nM,170 ng·h/mL,–
CN1C(=O)[C@@H](NC(=O)c2cc(Cc3ccccc3)on2)CNc2ccccc21,–,5,–,800 ng·h/mL,solubility [7]: 97 µg/mL
CN1C(=O)[C@@H](NC(=O)c2cc(Cc3ccccc3)on2)COc2ccc(NS(C)(=O)=O)cc21,–,–,0.63 nM,–,–
O=C(N[C@H]1CCOc2ccccc2NC1=O)c1cc(Cc2ccccc2)on1,200 nM,–,–,380 ng·h/mL,–
CN1C(=O)[C@@H](NC(=O)c2cccc(Cc3ccccc3)c2)COc2ccccc21,251 nM,6.3,–,–,–
CN1C(=O)[C@@H](NC(=O)c2cc(Cc3ccccc3)ccn2)COc2ccccc21,–,6.4,2 nM,–,–
CN1C(=O)[C@@H](NC(=O)c2ncn(Cc3ccccc3)n2)COc2ccccc21,–,4.2,0.63 nM,280 ng·h/mL,–
CN1C(=O)[C@@H](NC(=O)c2cc(CN3CCCCC3)on2)COc2ccccc21,> 10000 nM,–,–,–,–
CN1C(=O)[C@@H](NC(=O)c2nnn(Cc3ccccc3)n2)COc2ccccc21,–,5,0.079 nM,240 ng·h/mL,–
CN1C(=O)[C@@H](NC(=O)c2ncc(Cc3ccccc3)o2)COc2ccccc21,–,5.6,0.05 nM,55 ng·h/mL,–
CCN1C(=O)[C@@H](NC(=O)c2cc(Cc3ccccc3)on2)COc2ccccc21,3160 nM,–,–,–,–
